In ChEMBL document CHEMBL1124447, “Quinazoline antifolates inhibiting thymidylate synthase: 2-desamino derivatives with enhanced solubility and potency” (J Med Chem, 1989):
≈ marks a conversion by molar mass, not a printed value.

Columns and labels:
L1210 = assay: Compound was evaluated for inhibition dose required to inhibit the growth of L1210 cells in culture.; type: functional; conditions: Mus musculus, read-out: ID50 (the source's name)
Thymidylate synthase = Thymidylate synthase (Mus musculus, UniProt P07607); assay: Inhibitory concentration of compound to inhibit Thymidylate synthase (TS) in L1210 cells at conc. of 200 uM; type: cell-based
Sequence of Thymidylate synthase (P07607 whole entry): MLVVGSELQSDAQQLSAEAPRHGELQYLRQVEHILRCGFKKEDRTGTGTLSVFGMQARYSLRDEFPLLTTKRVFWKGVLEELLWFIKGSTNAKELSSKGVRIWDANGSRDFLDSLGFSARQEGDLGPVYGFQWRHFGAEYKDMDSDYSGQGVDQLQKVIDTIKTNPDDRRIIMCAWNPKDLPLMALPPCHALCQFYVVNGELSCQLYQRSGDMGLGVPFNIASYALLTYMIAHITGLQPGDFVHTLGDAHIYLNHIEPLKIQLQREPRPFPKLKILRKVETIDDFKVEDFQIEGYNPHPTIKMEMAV
Procedure, shortened: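 Partially purified thymidylate synthase from L1210 leukemia cells; the enzyme assay used (±)-5,10-methylenetetrahydrofolate (5,10-CH2-FH4) cofactor at 200 μM.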

[1] = Solubility at pH 5; type: physicochemical; conditions: buffer
Procedure, shortened: (§1)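 Run at 18 °C in 0.01 M potassium phosphate buffer. A saturated suspension was brought to pH 7.4 with 5 M KOH, held overnight, filtered through 0.22 µm, readjusted and refiltered. For pH 5.0, part of the filtrate was acidified with phosphoric acid and refiltered, then diluted with pH 5.0 buffer if opalescent. Samples were diluted in 0.1 M NaOH and concentration read by UV absorbance at 301.5 nm.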

[2] = Solubility at pH 7.4; type: physicochemical; conditions: buffer; procedure, shortened: as §1

SMILES	IC50 (L1210) [nM]	IC50 (Thymidylate synthase) [nM]	solubility [1] [µg/mL]	solubility [2] [µg/mL]
C=CCN(Cc1ccc2nc(N)nc(O)c2c1)c1ccc(C(=O)NC(CCC(=O)O)C(=O)O)cc1 (stereo not drawn)	6000	280	–	–
CCN(Cc1ccc2ncnc(O)c2c1)c1ccc(C(=O)NC(CCC(=O)O)C(=O)O)cc1 (stereo not drawn)	2700	–	–	–
C#CCN(Cc1ccc2ncnc(O)c2c1)c1ccc(C(=O)NC(CCC(=O)O)C(=O)O)cc1 (stereo not drawn)	400	–	43 (≈ 93 µM)	> 107000
CCN(Cc1ccc2nc(N)nc(O)c2c1)c1ccc(C(=O)NC(CCC(=O)O)C(=O)O)cc1 (stereo not drawn)	9000	–	–	–
CN(Cc1ccc2nc(N)nc(O)c2c1)c1ccc(C(=O)NC(CCC(=O)O)C(=O)O)cc1 (stereo not drawn)	4500	360	–	–
CN(Cc1ccc2ncnc(O)c2c1)c1ccc(C(=O)NC(CCC(=O)O)C(=O)O)cc1 (stereo not drawn)	900	1060	–	–
C#CCN(Cc1ccc2[nH]c(N)nc(=O)c2c1)c1ccc(C(=O)NC(CCC(=O)O)C(=O)O)cc1 (stereo not drawn)	3400	–	8.6 (≈ 18 µM)	312 (≈ 653 µM)
C=CCN(Cc1ccc2ncnc(O)c2c1)c1ccc(C(=O)NC(CCC(=O)O)C(=O)O)cc1 (stereo not drawn)	2500	1120	–	–
O=C(O)CCC(NC(=O)c1ccc(NCc2ccc3ncnc(O)c3c2)cc1)C(=O)O (stereo not drawn)	400	–	–	–
Nc1nc(O)c2cc(CNc3ccc(C(=O)NC(CCC(=O)O)C(=O)O)cc3)ccc2n1 (stereo not drawn) [DIDEAZAFOLATE]	2700	–	–	–
